From ChEMBL document CHEMBL1212693, “Dorsomorphin inhibits BMP signals required for embryogenesis and iron metabolism” (Nat Chem Biol, 2008)
The source made the active and inactive calls.

How the values were obtained:
Mus musculus [1] = assay: Inhibition of iron-dextran conjugate-induced Smad-1 phosphorylation in C57BL/6 mouse at 23 ug/g, iv after 1 hr; assay type: functional, organism-based
Mus musculus [2] = organism: Mus musculus; assay: Inhibition of BMPR1-mediated MAPK p38 phosphorylation in BMP4-stimulated mouse PASMC treated 30 mins before BMP4 challenge measured after 30 mins by immunoblot analysis
In short: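 Mouse PASMCs were held 24 h in 0.5% FCS RPMI, preincubated 30 min with a dose range of compound, then stimulated 30 min with BMP4. Phospho-SMAD1/5/8 and phospho-p38 were detected by immunoblot and quantitated by phosphorimager (RLU). IC50 was derived from a Hill plot of phospho-SMAD1/5/8 inhibition.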

Mus musculus [3] = organism: Mus musculus; assay: Inhibition of BMPR1-mediated Smad-8 phosphorylation in BMP4-stimulated mouse PASMC at 4 uM treated 30 mins before BMP4 challenge measured after 30 mins by immunoblot analysis
In short: (§1)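 Wild-type mouse PASMCs were kept in RPMI with 0.5% FCS for 24 h. They were preincubated with compound or vehicle for 30 min, then stimulated for 30 min with recombinant BMP2, BMP4, BMP6 or BMP7 at 10 ng ml−1. Lysates in SDS buffer were immunoblotted with anti-phospho-SMAD1/5/8. Total SMAD1 and α-tubulin served as loading controls, and bands were quantified by phosphorimager.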

Mus musculus [4] = organism: Mus musculus; assay: Inhibition of BMPR1-mediated Smad-5 phosphorylation in BMP6-stimulated mouse PASMC at 4 uM treated 30 mins before BMP6 challenge measured after 30 mins by immunoblot analysis; in short: as §1
Mus musculus [5] = organism: Mus musculus; assay: Inhibition of BMPR1-mediated Smad-8 phosphorylation in BMP6-stimulated mouse PASMC at 4 uM treated 30 mins before BMP6 challenge measured after 30 mins by immunoblot analysis; in short: as §1
Mus musculus [6] = organism: Mus musculus; assay: Inhibition of BMPR1-mediated Smad-1 phosphorylation in BMP7-stimulated mouse PASMC at 4 uM treated 30 mins before BMP7 challenge measured after 30 mins by immunoblot analysis; in short: as §1
Mus musculus [7] = organism: Mus musculus; assay: Inhibition of activin receptor-mediated Smad-2 phosphorylation in activin-stimulated mouse PASMC at => 10 uM treated 30 mins before activin challenge measured after 30 mins by immunoblot analysis
In short: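 PASMCs serum-starved 24 h (0.5% FCS RPMI) were pretreated 30 min with compound at 0.1–20 µM or vehicle. They were then stimulated 30 min with recombinant TGF-β1 or activin A. Phospho-SMAD2 was detected by immunoblot of SDS lysates, and phosphorimager quantification was used.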

Mus musculus [8] = organism: Mus musculus; assay: Inhibition of ALK2-mediated Smad-1 phosphorylation in BMPR2 deficient mouse PASMC at 10 uM by immunoblot analysis
In short: (§2)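 BMPR-II–deficient mouse PASMCs (RPMI, 10% FBS) transiently transfected with constitutively active ALK2, ALK3 or ALK6 cDNA, or plasmid-only control. Incubated with or without compound (10 µM). Extracts lysed in SDS buffer, run on SDS-PAGE and immunoblotted for phospho-SMAD1/5/8; quantitated by phosphorimager.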

Mus musculus [9] = organism: Mus musculus; assay: Inhibition of ALK2-mediated Smad-8 phosphorylation in BMPR2 deficient mouse PASMC at 10 uM by immunoblot analysis; in short: as §2
Mus musculus [10] = organism: Mus musculus; assay: Inhibition of ALK6-mediated Smad-1 phosphorylation in BMPR2 deficient mouse PASMC at 10 uM by immunoblot analysis; in short: as §2
C2C12 = assay: Inhibition of BMPR1-mediated osteoblast differentiation in BMP4-stimulated mouse C2C12 cells assessed as decrease in alkaline phosphatase level at 4 uM by spectrophotometry; assay type: cell-based
In short: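 C2C12 cells were seeded at 2,000 per well in DMEM with 2% FBS and treated in quadruplicate with BMP4 or BMP6 plus compound or vehicle. After 5 d, cells were lysed in TBS with 1% Triton X-100. Lysates were incubated 1 h with p-nitrophenylphosphate and alkaline phosphatase was read as absorbance at 405 nm. Cell count was measured by CyQuant in parallel wells.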

Danio rerio [11] = organism: Danio rerio; assay: Toxicity in zebrafish assessed as morphological changes at 1 to 4 uM treated at 24 hrs post-fertilization measured on day 10 post-fertilization; assay type: organism-based; conditions: in vivo
In short: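 WT zebrafish embryos were raised in E3 containing phenylthiourea and exposed from 1 d.p.f. to compound (1–4 µM) or DMSO. From 5 d.p.f. larvae were fed 1 h every other day, with medium renewed after each feeding. At 10 d.p.f. they were calcein-stained and checked by brightfield microscopy for gross morphology and function.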

Danio rerio [12] = organism: Danio rerio; assay: Inhibition of BMPR1 in zebrafish assessed as penetrance of normal embryonic axis dorsalization at 10 uM treated at 2 to 6 hrs post-fertilization measured at 48 hrs; parameters: scale not given: the % may be the effect or the level left
Danio rerio [13] = organism: Danio rerio; assay: Inhibition of BMPR1 in zebrafish assessed as penetrance of mild embryonic axis dorsalization at 0.5 uM treated at 3 hrs post-fertilization measured at 48 hrs; parameters: scale not given: the % may be the effect or the level left
In short: (§3)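 Compound added at the stated times and concentrations. Gross morphology scored visually at up to 48 h.p.f. for dorsalization of the embryonic axis.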

Danio rerio [14] = organism: Danio rerio; assay: Inhibition of BMPR1 in zebrafish assessed as penetrance of moderate embryonic axis dorsalization at 0.5 uM treated at 3 hrs post-fertilization measured at 48 hrs; parameters: scale not given: the % may be the effect or the level left; in short: as §3
Danio rerio [15] = organism: Danio rerio; assay: Inhibition of BMPR1 in zebrafish assessed as penetrance of mild embryonic axis dorsalization at 1 uM treated at 3 hrs post-fertilization measured at 48 hrs; parameters: scale not given: the % may be the effect or the level left; in short: as §3
Danio rerio [16] = organism: Danio rerio; assay: Inhibition of BMPR1 in zebrafish assessed as severity of embryonic axis dorsalization at 1 uM treated at 3 hrs post-fertilization measured at 48 hrs; parameters: scale not given: the % may be the effect or the level left
Danio rerio [17] = organism: Danio rerio; assay: Inhibition of BMPR1 in zebrafish assessed as penetrance of normal embryonic axis dorsalization at 2 uM treated at 3 hrs post-fertilization measured at 48 hrs; parameters: scale not given: the % may be the effect or the level left
Danio rerio [18] = organism: Danio rerio; assay: Inhibition of BMPR1 in zebrafish assessed as penetrance of moderate embryonic axis dorsalization at 5 uM treated at 3 hrs post-fertilization measured at 48 hrs; parameters: scale not given: the % may be the effect or the level left
[19] = target: Vascular endothelial growth factor receptor 2 (Danio rerio) (UniProt Q5GIT4); assay: Inhibition of KDR in zebrafish assessed as embryonic axis dorsalization at 10 uM treated occasionally at 6 to 8 hrs post-fertilization measured at 48 hrs
Chain of Vascular endothelial growth factor receptor 2 (Danio rerio) (Q5GIT4 whole entry): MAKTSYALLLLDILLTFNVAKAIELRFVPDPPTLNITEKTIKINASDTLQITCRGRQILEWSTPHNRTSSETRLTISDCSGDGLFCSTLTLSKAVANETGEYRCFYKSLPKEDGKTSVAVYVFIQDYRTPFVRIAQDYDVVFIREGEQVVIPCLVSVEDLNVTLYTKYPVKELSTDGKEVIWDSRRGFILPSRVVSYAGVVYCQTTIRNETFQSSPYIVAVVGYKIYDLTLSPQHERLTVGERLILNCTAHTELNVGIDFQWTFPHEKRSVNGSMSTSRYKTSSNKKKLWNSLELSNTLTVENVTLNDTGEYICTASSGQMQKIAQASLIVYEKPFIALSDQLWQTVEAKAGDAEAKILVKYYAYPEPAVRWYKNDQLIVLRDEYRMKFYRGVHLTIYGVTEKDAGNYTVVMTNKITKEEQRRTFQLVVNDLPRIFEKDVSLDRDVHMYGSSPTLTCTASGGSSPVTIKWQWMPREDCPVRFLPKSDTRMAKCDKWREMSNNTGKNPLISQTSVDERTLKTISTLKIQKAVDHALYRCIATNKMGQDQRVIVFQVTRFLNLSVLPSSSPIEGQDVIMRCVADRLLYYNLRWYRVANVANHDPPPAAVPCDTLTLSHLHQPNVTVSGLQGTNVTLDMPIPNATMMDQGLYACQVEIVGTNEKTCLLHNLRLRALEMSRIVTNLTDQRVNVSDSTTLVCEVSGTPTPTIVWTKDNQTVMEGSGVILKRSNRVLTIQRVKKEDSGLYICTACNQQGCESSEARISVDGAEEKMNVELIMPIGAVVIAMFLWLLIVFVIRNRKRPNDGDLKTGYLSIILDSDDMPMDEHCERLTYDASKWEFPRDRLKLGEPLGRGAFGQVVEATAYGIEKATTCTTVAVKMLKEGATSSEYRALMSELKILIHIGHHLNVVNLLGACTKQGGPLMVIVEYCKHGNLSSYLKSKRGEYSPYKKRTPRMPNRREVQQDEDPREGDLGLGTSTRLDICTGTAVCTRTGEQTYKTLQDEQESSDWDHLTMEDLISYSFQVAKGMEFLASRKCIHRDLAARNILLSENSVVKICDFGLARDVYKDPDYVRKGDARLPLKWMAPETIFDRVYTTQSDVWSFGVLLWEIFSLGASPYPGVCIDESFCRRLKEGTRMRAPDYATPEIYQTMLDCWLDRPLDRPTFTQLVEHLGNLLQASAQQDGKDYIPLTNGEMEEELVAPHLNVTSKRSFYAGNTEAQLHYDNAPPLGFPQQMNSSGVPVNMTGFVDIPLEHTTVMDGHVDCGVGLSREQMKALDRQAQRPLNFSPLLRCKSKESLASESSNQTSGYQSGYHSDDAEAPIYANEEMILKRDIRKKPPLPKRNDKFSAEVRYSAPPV
In short: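 Newly fertilised WT zebrafish eggs were arrayed in triplicate in E3 buffer and kept at 28.5 °C. Compound (10 µM) was added at 6–8 h.p.f. Gross morphology was inspected visually for dorsalisation or ventralisation of the embryonic axis, with photographs at 36–48 h.p.f.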

Danio rerio [20] = organism: Danio rerio; assay: Inhibition of BMPR1 in zebrafish assessed as increase in egr2b expression at 10 uM treated at 12 hrs post-fertilization measured at 48 hrs
Danio rerio [21] = organism: Danio rerio; assay: Inhibition of BMPR1 in zebrafish assessed as penetrance of normal embryonic axis dorsalization at 10 uM treated continuously from 4 hrs post-fertilization measured after 48 hrs; parameters: scale not given: the % may be the effect or the level left
Danio rerio [22] = organism: Danio rerio; assay: Inhibition of BMPR1 in zebrafish assessed as penetrance of moderate embryonic axis dorsalization at 10 uM treated continuously from 2 hrs post-fertilization measured after 48 hrs; parameters: scale not given: the % may be the effect or the level left; in short: as §3
Danio rerio [23] = organism: Danio rerio; assay: Inhibition of BMPR1 in zebrafish assessed as penetrance of normal embryonic axis dorsalization at 10 uM treated continuously from 2 hrs post-fertilization measured after 48 hrs; parameters: scale not given: the % may be the effect or the level left
Danio rerio [24] = organism: Danio rerio; assay: Inhibition of BMPR1 in zebrafish assessed as penetrance of mild embryonic axis dorsalization at 10 uM treated continuously from 8 hrs post-fertilization measured at 48 hrs; parameters: scale not given: the % may be the effect or the level left; in short: as §3

c1cc(-c2cnn3cc(-c4ccc(OCCN5CCCCC5)cc4)cnc23)ccn1 [DORSOMORPHIN]
0%: Activity (Danio rerio [12]) | Activity (Danio rerio [13]) | Activity (Danio rerio [14]) | Activity (Danio rerio [15]) | Activity (Danio rerio [16]) | Activity (Danio rerio [18]) | Activity (Danio rerio [21]) | Activity (Danio rerio [22]) | Activity (Danio rerio [23])
Non-toxic: Activity (Danio rerio [11])
active: inhibition (Mus musculus [1]) | inhibition (Mus musculus [3]) | inhibition (Mus musculus [4]) | inhibition (Mus musculus [5]) | inhibition (Mus musculus [6]) | inhibition (Mus musculus [7]) | inhibition (Mus musculus [8]) | inhibition (Mus musculus [9]) | inhibition (Mus musculus [10]) | inhibition (C2C12) | Activity (Danio rerio [20])
100%: Activity (Danio rerio [17])
85%: Activity (Danio rerio [24])
inactive: inhibition (Mus musculus [2]) | inhibition [19]
